Assay results as given in ChEMBL document CHEMBL3997828, “Investigation of orexin-2 selective receptor antagonists: Structural modifications resulting in dual orexin receptor antagonists” (Bioorg Med Chem Lett, 2017).
In brackets after ≈: the same amount, converted by molar mass.

Tests used:
Homo sapiens [1] = species: Homo sapiens; test: Selectivity ratio of Ki for human OX1R expressed in CHOK1 cell membranes to Ki for human OX2R expressed in CHOK1 cell membranes; assay type: cell-based
Procedure, shortened: (§1)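 Radioligand competition binding used membranes from CHO-K1 cells overexpressing human OX1R or OX2R. […] The selectivity ratio is OX1R Ki divided by OX2R Ki.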

[2] = biological target: T1, Orexin/Hypocretin receptor type 1 (Homo sapiens, UniProt O43613); test: Antagonist activity at human OX1R expressed in CHOK1 cells assessed as reduction in orexin A-induced calcium flux preincubated followed by orexin A addition by FLIPR assays; assay type: functional, cell-based
T1 sequence (O43613 whole entry): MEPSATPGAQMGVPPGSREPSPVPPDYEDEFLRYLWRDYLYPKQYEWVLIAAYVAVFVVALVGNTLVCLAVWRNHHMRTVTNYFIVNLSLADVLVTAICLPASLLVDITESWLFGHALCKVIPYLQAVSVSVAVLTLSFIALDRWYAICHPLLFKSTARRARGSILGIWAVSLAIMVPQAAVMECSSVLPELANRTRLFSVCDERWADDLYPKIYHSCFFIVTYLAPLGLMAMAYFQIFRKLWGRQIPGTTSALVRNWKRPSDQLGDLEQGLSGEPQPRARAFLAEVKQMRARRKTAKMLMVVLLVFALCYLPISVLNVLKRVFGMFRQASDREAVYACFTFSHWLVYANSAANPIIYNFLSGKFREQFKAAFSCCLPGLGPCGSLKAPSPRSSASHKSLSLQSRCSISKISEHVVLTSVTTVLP

Homo sapiens [3] = species: Homo sapiens; test: Selectivity ratio of IC50 for human OX1R expressed in CHOK1 cells to IC50 for human OX2R expressed in CHOK1 cells by FLIPR assay; assay type: cell-based
[4] = Solubility of the compound in pH 6.5 FASSIF at 0.1 mg/ml after 15 mins by reverse-phase chromatography; assay type: physicochemical; details: fasted state simulated intestinal fluid (FaSSIF)
Procedure, shortened: (§2)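 Compound at […] was stirred at 80 rpm in SGF (0.01 N HCl, 0.9 wt.% NaCl, pH 1.8) or FASSIF (3 mM sodium taurocholate, 0.75 mM lecithin, 100 mM NaCl, NaOH/NaH₂PO₄, pH 6.5). It was then centrifuged at 14k rpm for 15 min.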

[5] = biological target: T1, Orexin/Hypocretin receptor type 1; test: Displacement of [3H](S)-N-(biphenyl-2-yl)-1-(2-(1-methyl-1H-benzo[d]imidazol-2-ylthio)acetyl)pyrrolidine-2-carboxamide from human OX1R expressed in CHOK1 cell membranes
Procedure, shortened: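 Radioligand competition binding used membranes from CHO-K1 cells overexpressing human OX1R or OX2R. The selectivity ratio is OX1R Ki divided by OX2R Ki.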

[6] = Solubility of the compound in pH 1.8 SGF at 0.1 mg/ml after 15 mins by reverse-phase chromatography; assay type: physicochemical; details: simulated gastric fluid (SGF); procedure, shortened: as §2
Orexin receptor type 2 [7] = biological target: T2, Orexin receptor type 2 (Homo sapiens, UniProt O43614); test: Displacement of [3H](S)-N-(2-(1H-pyrrol-1-yl)phenyl)-1-(2-(1-methyl-1H-benzo[d]imidazol-2-ylthio)acetyl)pyrrolidine-2-carboxamide from human OX2R expressed in CHOK1 cell membranes; procedure, shortened: as §1
T2 sequence (O43614 whole entry): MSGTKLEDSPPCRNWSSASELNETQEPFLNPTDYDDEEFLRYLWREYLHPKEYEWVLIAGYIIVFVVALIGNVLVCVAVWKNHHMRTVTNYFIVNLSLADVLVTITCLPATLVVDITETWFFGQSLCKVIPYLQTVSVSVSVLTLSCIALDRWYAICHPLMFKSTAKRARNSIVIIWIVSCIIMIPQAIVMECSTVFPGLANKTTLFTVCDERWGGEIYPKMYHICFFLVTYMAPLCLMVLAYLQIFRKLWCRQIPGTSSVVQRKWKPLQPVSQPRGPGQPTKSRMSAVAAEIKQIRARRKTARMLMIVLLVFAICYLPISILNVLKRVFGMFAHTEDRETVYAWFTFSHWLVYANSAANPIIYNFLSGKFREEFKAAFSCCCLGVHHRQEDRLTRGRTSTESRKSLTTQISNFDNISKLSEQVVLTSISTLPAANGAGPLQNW

[8] = Time-dependent inhibition of CYP450 (unknown origin); assay type: ADME; details: human
Orexin receptor type 2 [9] = biological target: T2, Orexin receptor type 2; test: Antagonist activity at human OX2R expressed in CHOK1 cells assessed as reduction in orexin A-induced calcium flux preincubated followed by orexin A addition by FLIPR assays; assay type: functional, cell-based
[10] = biological target: T3, Nuclear receptor subfamily 1 group I member 2 (Homo sapiens, UniProt O75469); test: Inhibition of PXR (unknown origin); assay type: ADME
T3 sequence (O75469 whole entry): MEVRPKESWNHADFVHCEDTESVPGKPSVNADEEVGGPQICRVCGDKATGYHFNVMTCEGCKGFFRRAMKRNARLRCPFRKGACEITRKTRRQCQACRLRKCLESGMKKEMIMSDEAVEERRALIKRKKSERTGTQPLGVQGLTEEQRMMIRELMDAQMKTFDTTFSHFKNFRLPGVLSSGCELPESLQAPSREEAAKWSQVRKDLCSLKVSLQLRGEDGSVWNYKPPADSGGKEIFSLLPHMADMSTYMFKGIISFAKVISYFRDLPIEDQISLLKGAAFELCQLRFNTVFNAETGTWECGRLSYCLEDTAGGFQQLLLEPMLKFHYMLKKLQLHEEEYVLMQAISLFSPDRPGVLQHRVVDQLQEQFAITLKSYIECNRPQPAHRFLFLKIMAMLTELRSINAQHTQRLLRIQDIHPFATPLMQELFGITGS

Structure (SMILES)	Ratio Ki (Homo sapiens [1])	IC50 [2]	Ratio IC50 (Homo sapiens [3])	solubility at 0.25 h [4]	Ki [5]	solubility at 0.25 h [6]	Ki (Orexin receptor type 2 [7])	TDI [8]	IC50 (Orexin receptor type 2 [9])	inhibition (INH) [10]
Cc1c(C#N)ccnc1O[C@@H]1CC[C@@H](C)N(C(=O)c2ccccc2-n2nccn2)C1	285	996 nM	125	–	–	–	–	–	–	–
C[C@@H]1CC[C@@H](Oc2cc(C#N)ccn2)CN1C(=O)c1ccccc1-c1ncccn1	438	–	175	660 µg/mL (≈ 1650 µM)	569 nM	680 µg/mL (≈ 1700 µM)	–	–	–	–
Cc1c(C#N)ccnc1O[C@@H]1CC[C@@H](C)N(C(=O)c2ccccc2C(F)(F)F)C1	373	4960 nM	236	–	–	–	–	–	–	–
COC(=O)c1cccnc1N[C@@H]1CC[C@@H](C)N(C(=O)c2ccccc2-n2nccn2)C1	30	69 nM	2	–	12 nM	–	0.4 nM	–	–	–
Cc1c(C#N)ccnc1O[C@@H]1CC[C@@H](C)N(C(=O)c2ccccc2-n2ncnn2)C1	358	4590 nM	596	–	–	–	–	–	–	–
COc1ccc(C(=O)N2C[C@H](Oc3nccc(C#N)c3C)CC[C@H]2C)c(SC)n1	1260	> 10000 nM	> 455	–	–	–	–	Active	–	–
CC(=O)Nc1ccc(-c2ccccc2)c(C(=O)N2C[C@H](Oc3nccc(C#N)c3C)CC[C@H]2C)n1	20	74 nM	2	–	12 nM	–	0.6 nM	–	38 nM	–
C[C@@H]1CC[C@@H](Oc2nccc3c2C(=O)OC3(C)C)CN1C(=O)c1ccccc1-n1nccn1	379	–	414	–	834 nM	–	2.2 nM	–	–	–
Cc1c(C#N)ccnc1O[C@@H]1CC[C@@H](C)N(C(=O)c2cccnc2-c2ccccc2)C1	434	4670 nM	180	–	–	–	–	–	–	–
Cc1c(C#N)ccnc1O[C@@H]1CC[C@@H](C)N(C(=O)c2ccccc2C2CC2)C1	741	1740 nM	193	–	–	–	–	–	–	–
COc1ccc(C(=O)N2C[C@H](Oc3nccc(C#N)c3C)CC[C@H]2C)c(-n2nccn2)c1	–	–	–	–	–	–	–	–	–	Active
COC(=O)c1cccnc1O[C@@H]1CC[C@@H](C)N(C(=O)c2ccccc2-n2nccn2)C1	26	309 nM	9	–	66 nM	–	2.5 nM	–	35 nM	–
